Laboratory results taken from ChEMBL document CHEMBL1138050, “Furan-2-ylmethylene thiazolidinediones as novel, potent, and selective inhibitors of phosphoinositide 3-kinase gamma” (J Med Chem, 2006).

How the values were obtained:
RAW264.7 = test: Inhibition of C5a-mediated PKB/Akt phosphorylation in mouse Raw264 macrophage; type: functional, cell-based
In short: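 Raw-264 murine macrophages starved 3 h in serum-free medium, pretreated 30 min with inhibitor or DMSO, then stimulated 5 min with 50 nM C5a. Phospho-Ser-473 Akt measured by ELISA. Concentration-response; IC50. Mean ± standard deviation of four independent experiments done in triplicate.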

[1] = target: Tyrosine-protein kinase Blk (Mus musculus) (UniProt P16277); test: Residual activity at mouse Blk at 10 uM in presence of 10 uM ATP relative to control
Tyrosine-protein kinase Blk (Mus musculus), sequence (P16277 whole entry): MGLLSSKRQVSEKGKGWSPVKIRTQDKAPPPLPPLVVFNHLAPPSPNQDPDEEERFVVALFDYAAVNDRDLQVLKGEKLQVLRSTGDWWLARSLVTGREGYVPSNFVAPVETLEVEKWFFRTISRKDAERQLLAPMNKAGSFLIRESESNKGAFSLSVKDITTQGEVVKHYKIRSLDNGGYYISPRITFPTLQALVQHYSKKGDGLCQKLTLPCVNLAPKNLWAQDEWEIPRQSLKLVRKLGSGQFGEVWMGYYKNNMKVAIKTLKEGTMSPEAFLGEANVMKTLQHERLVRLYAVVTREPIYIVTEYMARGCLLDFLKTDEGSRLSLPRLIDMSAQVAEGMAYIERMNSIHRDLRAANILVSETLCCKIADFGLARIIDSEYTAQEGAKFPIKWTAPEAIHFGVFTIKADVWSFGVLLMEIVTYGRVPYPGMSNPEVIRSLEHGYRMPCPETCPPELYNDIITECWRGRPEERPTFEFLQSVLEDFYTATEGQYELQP
In short: (§1)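 Single-concentration counter-screen across a panel of 80 Ser/Thr and Tyr protein kinases. Compound was tested at 10 µM with ATP at 10 µM. Activity remaining in each kinase is expressed relative to control.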

[2] = target: Tyrosine-protein kinase Fyn (Homo sapiens) (UniProt P06241); test: Residual activity at human FYN at 10 uM in presence of 10 uM ATP relative to control
In short: (§2)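 Panel of Ser/Thr and Tyr protein kinases, each tested with 10 µM compound in the presence of 10 µM ATP; activity expressed relative to control.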

[3] = Metabolism in rat microsome after 1 hr; type: ADME; conditions: microsomes, read-out: Activity
THP-1 = test: Inhibition of MCP1-induced chemotaxis of THP1 cells; type: functional, cell-based; conditions: Homo sapiens
[4] = target: CDK6/cyclin D3 (Homo sapiens) (UniProt P30281+Q00534); test: Residual activity at human CDK6/CyclinD3 at 10 uM in presence of 10 uM ATP relative to control; type: protein-complex assay; in short: as §2
[5] = target: Mitogen-activated protein kinase 13 (Homo sapiens) (UniProt O15264); test: Residual activity at human SAPK4 at 10 uM in presence of 10 uM ATP relative to control; in short: as §1
Mitogen-activated protein kinase 13 (Homo sapiens), sequence (O15264 whole entry): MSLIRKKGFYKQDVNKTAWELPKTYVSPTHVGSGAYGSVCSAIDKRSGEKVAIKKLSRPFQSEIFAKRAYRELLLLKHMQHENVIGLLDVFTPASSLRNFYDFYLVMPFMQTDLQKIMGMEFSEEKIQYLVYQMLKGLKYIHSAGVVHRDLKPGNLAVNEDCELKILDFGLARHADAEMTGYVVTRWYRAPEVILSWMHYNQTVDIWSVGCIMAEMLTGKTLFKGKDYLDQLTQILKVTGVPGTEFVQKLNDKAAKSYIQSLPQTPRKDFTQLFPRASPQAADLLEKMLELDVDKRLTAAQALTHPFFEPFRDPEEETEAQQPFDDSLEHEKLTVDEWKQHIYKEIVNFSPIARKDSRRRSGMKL

[6] = target: Mitogen-activated protein kinase 10 (Homo sapiens) (UniProt P53779); test: Residual activity at human JNK3 at 10 uM in presence of 10 uM ATP relative to control; in short: as §1
[7] = target: Mitogen-activated protein kinase 11 (Homo sapiens) (UniProt Q15759); test: Residual activity at human SAPK2b at 10 uM in presence of 10 uM ATP relative to control; in short: as §1
Mitogen-activated protein kinase 11 (Homo sapiens), sequence (Q15759 whole entry): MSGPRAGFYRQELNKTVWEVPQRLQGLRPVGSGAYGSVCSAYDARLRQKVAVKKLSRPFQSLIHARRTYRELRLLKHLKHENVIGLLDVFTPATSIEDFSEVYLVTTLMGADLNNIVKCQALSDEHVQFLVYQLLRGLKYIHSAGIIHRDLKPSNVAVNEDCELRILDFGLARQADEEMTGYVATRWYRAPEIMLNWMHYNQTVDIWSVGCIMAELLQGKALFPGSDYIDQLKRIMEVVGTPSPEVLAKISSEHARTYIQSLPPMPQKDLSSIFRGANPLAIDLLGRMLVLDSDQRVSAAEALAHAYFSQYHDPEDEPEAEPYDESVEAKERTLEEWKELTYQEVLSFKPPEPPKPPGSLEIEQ

[8] = target: Fibroblast growth factor receptor 3 (Homo sapiens) (UniProt P22607); test: Residual activity at human FGFR3 at 10 uM in presence of 10 uM ATP relative to control; in short: as §2
Fibroblast growth factor receptor 3 (Homo sapiens), sequence (P22607 23-806 limits assumed): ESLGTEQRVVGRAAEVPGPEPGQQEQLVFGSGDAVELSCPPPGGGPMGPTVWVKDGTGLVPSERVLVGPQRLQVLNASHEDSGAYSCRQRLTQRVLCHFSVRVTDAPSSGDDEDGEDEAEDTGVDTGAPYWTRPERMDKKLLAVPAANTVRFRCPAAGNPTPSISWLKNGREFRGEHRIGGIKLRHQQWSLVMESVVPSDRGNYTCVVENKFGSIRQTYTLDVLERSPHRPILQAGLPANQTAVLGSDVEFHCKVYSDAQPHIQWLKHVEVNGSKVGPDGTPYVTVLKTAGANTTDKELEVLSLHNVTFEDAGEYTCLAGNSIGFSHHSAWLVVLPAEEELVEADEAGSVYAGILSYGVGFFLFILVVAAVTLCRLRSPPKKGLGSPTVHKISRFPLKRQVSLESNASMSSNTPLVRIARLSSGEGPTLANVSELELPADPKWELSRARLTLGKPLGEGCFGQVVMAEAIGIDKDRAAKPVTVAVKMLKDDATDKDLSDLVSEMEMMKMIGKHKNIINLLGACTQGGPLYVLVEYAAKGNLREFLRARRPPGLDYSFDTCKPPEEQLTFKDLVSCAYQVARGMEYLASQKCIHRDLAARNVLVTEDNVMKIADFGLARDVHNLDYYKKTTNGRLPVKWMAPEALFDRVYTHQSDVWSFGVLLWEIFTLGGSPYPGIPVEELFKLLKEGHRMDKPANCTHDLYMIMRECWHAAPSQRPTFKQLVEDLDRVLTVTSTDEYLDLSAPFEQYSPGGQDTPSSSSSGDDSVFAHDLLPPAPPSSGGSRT

[9] = target: T1, Phosphatidylinositol 4,5-bisphosphate 3-kinase catalytic subunit delta isoform (Homo sapiens, UniProt O00329); test: Inhibition of human PI3Kdelta
T1 sequence (O00329 whole entry): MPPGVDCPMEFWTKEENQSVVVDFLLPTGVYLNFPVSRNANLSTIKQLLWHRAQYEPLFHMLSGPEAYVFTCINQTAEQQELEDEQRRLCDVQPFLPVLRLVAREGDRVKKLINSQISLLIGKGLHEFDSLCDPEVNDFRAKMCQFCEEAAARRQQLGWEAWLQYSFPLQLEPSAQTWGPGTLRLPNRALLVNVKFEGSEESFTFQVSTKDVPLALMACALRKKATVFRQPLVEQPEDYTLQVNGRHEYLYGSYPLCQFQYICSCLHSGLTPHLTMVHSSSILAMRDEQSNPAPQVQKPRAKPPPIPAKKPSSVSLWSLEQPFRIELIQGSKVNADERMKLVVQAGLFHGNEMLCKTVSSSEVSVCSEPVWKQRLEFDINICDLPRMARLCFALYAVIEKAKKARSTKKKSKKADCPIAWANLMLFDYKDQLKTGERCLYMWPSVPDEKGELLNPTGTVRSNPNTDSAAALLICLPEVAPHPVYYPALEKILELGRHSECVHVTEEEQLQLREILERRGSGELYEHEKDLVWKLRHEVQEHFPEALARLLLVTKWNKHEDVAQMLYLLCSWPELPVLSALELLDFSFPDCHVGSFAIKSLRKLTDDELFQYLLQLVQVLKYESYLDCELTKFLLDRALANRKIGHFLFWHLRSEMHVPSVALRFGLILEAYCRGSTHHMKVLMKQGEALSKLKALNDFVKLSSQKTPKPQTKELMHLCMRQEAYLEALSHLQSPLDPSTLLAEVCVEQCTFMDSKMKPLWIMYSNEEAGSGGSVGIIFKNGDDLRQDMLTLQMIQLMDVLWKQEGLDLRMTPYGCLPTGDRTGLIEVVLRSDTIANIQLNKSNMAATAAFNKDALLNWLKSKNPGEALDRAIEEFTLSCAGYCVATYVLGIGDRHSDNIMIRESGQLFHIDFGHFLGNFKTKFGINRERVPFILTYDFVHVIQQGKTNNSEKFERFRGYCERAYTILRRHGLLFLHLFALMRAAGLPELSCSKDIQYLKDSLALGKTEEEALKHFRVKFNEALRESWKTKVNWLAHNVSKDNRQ

[10] = target: Dual specificity mitogen-activated protein kinase kinase 7 (Homo sapiens) (UniProt O14733); test: Residual activity at human MKK7-beta at 10 uM in presence of 10 uM ATP relative to control; in short: as §1
Dual specificity mitogen-activated protein kinase kinase 7 (Homo sapiens), sequence (O14733 whole entry): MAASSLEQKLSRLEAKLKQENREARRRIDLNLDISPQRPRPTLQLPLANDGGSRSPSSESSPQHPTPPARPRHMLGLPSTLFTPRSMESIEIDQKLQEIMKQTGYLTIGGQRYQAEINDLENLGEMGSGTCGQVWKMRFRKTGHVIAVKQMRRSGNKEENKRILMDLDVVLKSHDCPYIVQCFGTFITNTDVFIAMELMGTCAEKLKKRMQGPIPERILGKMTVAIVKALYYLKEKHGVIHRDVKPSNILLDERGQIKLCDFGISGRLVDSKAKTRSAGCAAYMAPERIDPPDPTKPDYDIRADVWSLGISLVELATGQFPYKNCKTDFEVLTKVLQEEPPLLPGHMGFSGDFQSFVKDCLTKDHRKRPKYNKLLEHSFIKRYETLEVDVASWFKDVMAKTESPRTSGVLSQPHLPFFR

[11] = target: Platelet-derived growth factor receptor alpha (Homo sapiens) (UniProt P16234); test: Residual activity at human PDGFRalpha at 10 uM in presence of 10 uM ATP relative to control; in short: as §1
Rattus norvegicus = test: Volume of distribution in rat at 10 mg/kg, iv; type: ADME, organism-based; design: dose 10 mg/kg, route intravenous; conditions: in vivo
In short: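 Given to rats as a single 10 mg/kg intravenous dose of the potassium salt, run alongside a matching oral arm. Pharmacokinetic parameters derived were CL, AUC, Cmax, t1/2 and Vd.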

[12] = target: Serine/threonine-protein kinase D1 (Homo sapiens) (UniProt Q15139); test: Residual activity at human PKCmu at 10 uM in presence of 10 uM ATP relative to control; in short: as §1
Serine/threonine-protein kinase D1 (Homo sapiens), sequence (Q15139 whole entry): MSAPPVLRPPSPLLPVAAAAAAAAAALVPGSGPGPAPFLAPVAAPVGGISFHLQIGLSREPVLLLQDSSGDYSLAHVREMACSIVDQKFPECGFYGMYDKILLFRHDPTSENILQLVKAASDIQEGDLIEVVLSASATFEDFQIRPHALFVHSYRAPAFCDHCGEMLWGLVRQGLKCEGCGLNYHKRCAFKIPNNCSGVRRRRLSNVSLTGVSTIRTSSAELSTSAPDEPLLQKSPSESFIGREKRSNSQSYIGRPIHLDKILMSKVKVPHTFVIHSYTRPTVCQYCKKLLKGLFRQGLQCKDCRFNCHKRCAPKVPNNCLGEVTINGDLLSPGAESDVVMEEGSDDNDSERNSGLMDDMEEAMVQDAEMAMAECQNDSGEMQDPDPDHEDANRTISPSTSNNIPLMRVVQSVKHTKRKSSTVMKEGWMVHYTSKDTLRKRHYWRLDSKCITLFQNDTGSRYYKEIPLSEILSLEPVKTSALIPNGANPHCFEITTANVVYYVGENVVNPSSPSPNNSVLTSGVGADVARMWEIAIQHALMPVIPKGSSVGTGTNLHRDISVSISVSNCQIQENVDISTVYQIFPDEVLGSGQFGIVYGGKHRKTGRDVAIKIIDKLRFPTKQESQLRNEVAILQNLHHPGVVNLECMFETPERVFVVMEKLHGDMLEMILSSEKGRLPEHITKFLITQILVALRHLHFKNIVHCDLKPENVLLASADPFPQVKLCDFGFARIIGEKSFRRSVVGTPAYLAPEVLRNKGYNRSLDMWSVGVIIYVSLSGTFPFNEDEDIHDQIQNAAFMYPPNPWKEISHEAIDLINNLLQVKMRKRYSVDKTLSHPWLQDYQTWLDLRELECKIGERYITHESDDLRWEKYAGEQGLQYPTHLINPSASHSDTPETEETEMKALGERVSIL

[13] = target: Tyrosine-protein kinase CSK (Homo sapiens) (UniProt P41240); test: Residual activity at human CSK at 10 uM in presence of 10 uM ATP relative to control; in short: as §2
[14] = target: Platelet-derived growth factor receptor beta (Homo sapiens) (UniProt P09619); test: Residual activity at human PDGFRbeta at 10 uM in presence of 10 uM ATP relative to control; in short: as §1
[15] = target: Tyrosine-protein kinase ABL1 (Homo sapiens) (UniProt P00519); test: Residual activity at human Abl at 10 uM in presence of 10 uM ATP relative to control; in short: as §2
Tyrosine-protein kinase ABL1 (Homo sapiens), sequence (P00519 whole entry): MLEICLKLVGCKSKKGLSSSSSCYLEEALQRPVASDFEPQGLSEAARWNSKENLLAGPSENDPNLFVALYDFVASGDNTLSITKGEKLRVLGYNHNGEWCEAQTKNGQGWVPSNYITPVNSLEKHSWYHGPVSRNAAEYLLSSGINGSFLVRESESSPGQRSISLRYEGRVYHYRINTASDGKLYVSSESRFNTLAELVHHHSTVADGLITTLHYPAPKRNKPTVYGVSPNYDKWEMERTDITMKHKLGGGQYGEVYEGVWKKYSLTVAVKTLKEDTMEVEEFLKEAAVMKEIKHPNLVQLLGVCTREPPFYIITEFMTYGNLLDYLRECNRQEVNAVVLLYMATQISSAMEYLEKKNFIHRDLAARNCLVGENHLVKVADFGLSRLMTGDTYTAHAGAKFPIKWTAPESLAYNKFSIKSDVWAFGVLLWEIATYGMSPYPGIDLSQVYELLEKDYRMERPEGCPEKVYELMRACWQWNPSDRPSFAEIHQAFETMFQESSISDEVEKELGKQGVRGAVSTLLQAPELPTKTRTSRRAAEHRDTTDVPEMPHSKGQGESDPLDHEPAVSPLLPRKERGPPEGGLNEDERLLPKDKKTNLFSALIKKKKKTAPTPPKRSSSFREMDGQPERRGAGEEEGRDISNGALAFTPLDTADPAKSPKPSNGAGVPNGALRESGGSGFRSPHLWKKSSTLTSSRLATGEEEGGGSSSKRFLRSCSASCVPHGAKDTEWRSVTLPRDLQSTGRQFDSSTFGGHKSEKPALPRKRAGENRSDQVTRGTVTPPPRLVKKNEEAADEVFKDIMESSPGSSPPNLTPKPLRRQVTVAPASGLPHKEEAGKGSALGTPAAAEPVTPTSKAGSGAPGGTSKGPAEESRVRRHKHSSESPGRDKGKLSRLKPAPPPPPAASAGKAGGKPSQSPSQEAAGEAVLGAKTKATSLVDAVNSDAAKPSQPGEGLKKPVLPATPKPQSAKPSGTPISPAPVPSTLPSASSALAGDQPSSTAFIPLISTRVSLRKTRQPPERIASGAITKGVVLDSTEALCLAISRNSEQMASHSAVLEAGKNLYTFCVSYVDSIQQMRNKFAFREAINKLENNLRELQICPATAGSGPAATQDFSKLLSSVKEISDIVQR

[16] = target: Ca2+/calmodulin-dependent protein kinase II (CaM kinase II) (Rattus norvegicus) (UniProt P11275+P08413+P15791+P11730); test: Residual activity at rat CaMK2 at 10 uM in presence of 10 uM ATP relative to control; type: protein assay
[17] = target: Cyclin-dependent kinase 2/cyclin E (Homo sapiens) (UniProt P24864+P24941+O96020); test: Residual activity at human CDK2/CyclinE at 10 uM in presence of 10 uM ATP relative to control; type: protein-complex assay; in short: as §2
[18] = target: Glycogen synthase kinase-3 alpha (Homo sapiens) (UniProt P49840); test: Residual activity at human GSK3alpha at 10 uM in presence of 10 uM ATP relative to control; in short: as §2
Glycogen synthase kinase-3 alpha (Homo sapiens), sequence (P49840 2-483 limits assumed): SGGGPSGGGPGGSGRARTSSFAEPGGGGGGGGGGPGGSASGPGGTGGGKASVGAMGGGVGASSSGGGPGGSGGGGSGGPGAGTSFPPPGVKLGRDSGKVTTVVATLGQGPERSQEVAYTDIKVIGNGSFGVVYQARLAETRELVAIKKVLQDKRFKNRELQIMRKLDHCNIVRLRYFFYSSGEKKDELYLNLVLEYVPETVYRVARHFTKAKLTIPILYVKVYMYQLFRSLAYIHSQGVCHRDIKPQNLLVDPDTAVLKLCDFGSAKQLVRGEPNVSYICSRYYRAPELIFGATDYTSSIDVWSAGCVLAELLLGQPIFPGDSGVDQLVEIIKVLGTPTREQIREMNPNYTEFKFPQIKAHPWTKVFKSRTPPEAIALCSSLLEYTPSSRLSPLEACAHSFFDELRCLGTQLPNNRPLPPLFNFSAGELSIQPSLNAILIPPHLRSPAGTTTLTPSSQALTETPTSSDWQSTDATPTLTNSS

- IC50 (RAW264.7): 230 nM
- Activity [1]: 70%
- Activity [2]: 91%
- metabolised at 1 h [3]: 16%
- IC50 (THP-1): 53 µM
- Activity [4]: 89%
- Activity [5]: 93%
- Activity [6]: 86%
- Activity [7]: 89%
- Activity [8]: 121%
- IC50 [9]: 20 µM
- Activity [10]: 2%
- Activity [11]: 85%
- Vdss (Rattus norvegicus): 25.3 L/kg
- Activity [12]: 98%
- Activity [13]: 103%
- Activity [14]: 96%
- Activity [15]: 92%
- Activity [16]: 97%
- Activity [17]: 93%
- Activity [18]: 66%
SMILES: O=C1NC(=O)/C(=C/c2ccc(-c3ccc(F)cc3O)o2)S1
